Test results published in ChEMBL document CHEMBL4651341, “The discovery of a novel series of compounds with single-dose efficacy against juvenile and adult Schistosoma species” (PLoS Negl Trop Dis, 2021).
pEC50: −log10 of the molar value. In brackets after ≈: the same amount, converted by molar mass.

Legend:
[1] = Partition coefficient of compound between n-octanol and PBS (pH7.4); assay type: physicochemical; settings: octanol/water, pH 7.4
Summary of the method: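 Shake-flask method using octanol and PBS pH 7.4, each pre-saturated with the other. Compound was shaken 2 h at 850 rpm, 25 °C, then the phases were separated by centrifugation and both layers diluted and analysed by LC-MS/MS. LogD = log(octanol AUC × relative dilution / buffer AUC).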

[2] = test system: Schistosoma mansoni; assay: Concentration required to kill 50% of 21 day old worms 5 days after drug treatment.; assay type: functional, organism-based; settings: Puerto Rican, 120 h
Summary of the method: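 Juvenile S. mansoni (Puerto Rican strain) were perfused from CD1 mice 3 weeks post-infection and washed. They were cultured 6–8 per well in 200 µL DMEM with 2 mM glutamine, penicillin/streptomycin and 10% FCS at 37 °C, 5% CO2. Viability of individual worms was scored on day 5 after dosing (120 h).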

[3] = Mean plasma concentration at 4h in Swiss albino male mice at […] per compound (administered orally in a mixture of 5 compounds to 3 mice) assessed by LCMS/MS.; assay type: ADME, organism-based; settings: mouse, po
[4] = Mean oral bioavailability in Swiss albino male mice at […] per compound (administered in a mixture of 5 compounds to 3 mice) assessed by LCMS/MS.; also: dose 2.5 mg/kg; assay type: ADME, organism-based; settings: male, Swiss albino, mouse, in vivo, read-out: Bioavailability
[5] = Mean time to peak plasma concentration in Swiss albino male mice at […] per compound (administered orally in a mixture of 5 compounds to 3 mice) assessed by LCMS/MS.; assay type: ADME, organism-based; settings: mouse, po
[6] = Plasma protein binding determined at 10uM by LC-MS/MS.; assay type: ADME, cell-free; settings: mouse
Summary of the method: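 Equilibrium dialysis of plasma spiked at 10 µM (0.1% DMSO) against PBS pH 7.4, 6 h at 37 °C, duplicates. Both chambers analysed by LC-MS/MS after acetonitrile precipitation. % free = buffer/plasma area ratio; recovery also calculated.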

[7] = Mean half-life in Swiss albino male mice at 1 mg/kg per compound (administered iv in a mixture of 5 compounds to 3 mice) assessed by LCMS/MS.; assay type: ADME, organism-based; settings: mouse, in vivo
Summary of the method: (§1)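 Male Swiss albino mice (~30 g), 3 per experiment, mostly dosed as mixtures of 5 compounds iv via the lateral tail vein. Vehicle: 10% DMSO/90% 50 mM Na2HPO4 with 0.5% Tween-80. Plasma stored at −20 °C and quantified by LC-MS after acetonitrile precipitation.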

[8] = Mean volume of distribution at steady state in Swiss albino male mice at 1 mg/kg per compound (administered iv in a mixture of 5 compounds to 3 mice) assessed by LCMS/MS.; assay type: ADME, organism-based; settings: mouse, in vivo, read-out: Volume; summary of the method: as §1
[9] = Mean plasma concentration at 24h in Swiss albino male mice at […] per compound (administered orally in a mixture of 5 compounds to 3 mice) assessed by LCMS/MS.; assay type: ADME, organism-based; settings: mouse, po
[10] = test system: Schistosoma mansoni; assay: Concentration required to kill 50% of 42 day old worms 5 days after drug treatment.; assay type: functional, organism-based; settings: Puerto Rican, 120 h
Summary of the method: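 Adult S. mansoni were perfused from CD1 mice 6 weeks post-infection and washed. They were cultured 3 pairs per well in 1 mL DMEM with 2 mM glutamine, penicillin/streptomycin and 10% FCS […] at 37 °C, 5% CO2. Viability of individual worms was scored on day 5 (120 h).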

[11] = Mean observed clearance in Swiss albino male mice at 1 mg/kg per compound (administered iv in a mixture of 5 compounds to 3 mice) assessed by LCMS/MS.; assay type: ADME, organism-based; settings: male, Swiss albino, mouse, in vivo, read-out: Clearance (converted)
Summary of the method: as §1, with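 “Tween-80. Blood sampled at 5, 15, 30 min and 1, 2, 4, 8, 24 h.” for “Tween-80.”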

[12] = Solubility at 25 degC of compound (diluted from DMSO) in PBS at pH 7.4 determined after 24h (1h sonication, 22h shaking, 1h sonication) by LCMS/MS; assay type: physicochemical
[13] = Concentration required to kill 50% HepG2 cells as detected by MTT staining; assay type: toxicity, cell-based; settings: homo sapiens, read-out: TC50 (the source's name)
[14] = Mean AUC inf in Swiss albino male mice at 1 mg/kg per compound (administered iv in a mixture of 5 compounds to 3 mice) assessed by LCMS/MS.; assay type: ADME, organism-based; settings: male, Swiss albino, mouse, in vivo
Summary of the method: as §1, with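 “Tween-80. Blood sampled at 5, 15, 30 min and 1, 2, 4, 8, 24 h.” for “Tween-80.”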

[15] = Concentration required to kill 50% MRC-5 cells as detected by Alamar blue staining; assay type: toxicity, cell-based, MRC5; settings: homo sapiens, read-out: TC50 (the source's name)
[16] = Percentage of parent compound remaining after incubation for 30 minutes with cyropreserved mouse hepatocytes at a concentration of 1uM compound and […], determined by LCMS; assay type: ADME, tissue-based, Hepatocyte; settings: cryopreserved mouse hepatocytes, read-out: Stability
Summary of the method: (§2)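 Compound was incubated at 1 µM final (2 µM working solution mixed 1:1 with hepatocyte suspension) in supplemented KHB pH 7.4. Conditions: 37 °C, 5% CO2, gentle mixing, duplicates. Reaction quenched with ice-cold acetonitrile containing standard; analysed by LC-MS/MS. % remaining = AUC at t / AUC at T0.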

[17] = Concentration of drug in plasma at 4h following oral drug adminstration at given dose. Determined by LCMS/MS; assay type: ADME, organism-based; settings: CD1, mouse
Summary of the method: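 Plasma sampled from the mice of the efficacy experiments, each animal sampled once: one animal per group at 1, 4 and 8 h, two per group at 24 h. Plasma prepared by acetonitrile protein precipitation and analysed by LC-MS against a 10-point calibration line spiked in blank matrix, with QCs at three or more levels.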

[18] = test system: Schistosoma mansoni; assay: Percentage of worms remaining following treatment of female CD1 mice infected with S. mansoni worms (21 day old - juvenile or 42 day old - adult) with compound by oral gavage. Worms were recovered by portal perfusion with citrate saline 8-14 days post treatment and counted. Percentages are from a mean of 5 or 6 animals.; assay type: functional, Mus musculus; parameters: concentration or dose not given beside the values
Summary of the method: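 Female CD1 mice were infected subcutaneously with 150 cercariae and treated at day 21 (juvenile) or day 42 (adult). Single oral gavage, or two doses 12 h apart, given in 7% Tween-80/3% ethanol/water (sonicated) or in 1:19 DMSO:corn oil. Controls received vehicle only. Worm recoveries are group means, n = 5–6.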

[19] = Percentage of parent compound remaining after incubation for 90 minutes with cyropreserved mouse hepatocytes at a concentration of 1uM compound and […], determined by LCMS; assay type: ADME, tissue-based, Hepatocyte; settings: cryopreserved mouse hepatocytes, read-out: Stability; summary of the method: as §2
[20] = Percentage of parent compound remaining after incubation for 90 minutes with cyropreserved human hepatocytes at a concentration of 1uM compound and 1 million cells/uL, determined by LCMS/MS; assay type: ADME, tissue-based, Hepatocyte; settings: cryopreserved human hepatocytes, read-out: Stability; summary of the method: as §2

| Lipophilicity [1] | concentration at 4 h [3] | bioavailability [4] | Tmax [5] | Binding [6] | half-life [7] | Vd [8] | concentration at 24 h [9] | clearance [11] | solubility kinetic at 24 h [12] | AUC(0-inf) [14] | remaining at 0.5 h, 1 µM [16] | concentration at 4 h [17] | remaining at 1.5 h, 1 µM [19] | remaining at 1.5 h, 1 µM [20] | SMILES | pEC50 [2] | pEC50 [10] | CC50 [13] | CC50 [15] | Efficacy [18] |
| --- | --- | --- | --- | --- | --- | --- | --- | --- | --- | --- | --- | --- | --- | --- | --- | --- | --- | --- | --- | --- |
| 3.12 = | 171 ng/mL | 41.7% | 15 min | 99.595% | 177 min | 0.918 L/kg | 0.1 ng/mL | 9.63 mL/min/kg | 2.88 µM (≈ 1.13 µg/mL) | 870 ng·h/mL | 74.1% |  |  |  | Oc1cc(F)c(-c2cnc3cnc(-c4cccc(C(F)(F)F)c4)cn23)c(F)c1 | 5.58 | 5.62 | 23.1 µM | 8.13 µM |  |
|  |  |  | 15 min |  |  |  |  | 18 mL/min/kg |  | 466 ng·h/mL |  | 4140 ng/mL |  |  | CC(C)c1nc2cnc(-c3ccc(F)c(C(F)(F)F)c3)cn2c1-c1c(F)cc(O)cc1F |  | > 7.34 | 7.13 µM |  |  |
| 5.29 = | 298 ng/mL |  |  |  |  |  |  |  |  |  |  | 1500 ng/mL |  |  | Fc1ccc(-c2cn3c(-c4ccc5[nH]ncc5c4F)c(C(F)(F)F)nc3cn2)cc1C(F)(F)F |  |  | 16.6 µM |  | 1.84% |
| 4.19 = | 318 ng/mL |  | 60 min |  |  |  |  |  |  |  |  | 1150 ng/mL |  |  | CC(C)c1nc2cnc(-c3ccc(F)c(C(F)(F)F)c3)cn2c1-c1ccc2[nH]ncc2c1F |  |  | 12 µM |  |  |
| 4.82 = |  |  |  | 99.945% |  |  |  |  | 6.8 µM (≈ 2.82 µg/mL) |  | 54.4% |  |  |  | CC(C)c1nc2cnc(-c3cccc(C(F)(F)F)c3)cn2c1-c1ccc(O)cc1F | 7.10 | > 6.91 | 9 µM | 14.5 µM |  |
|  |  |  |  |  |  |  |  |  |  |  |  |  | 73.4% | 73.6% | Fc1ccc(-c2cn3c(-c4ccc5[nH]ncc5c4F)c(C4CCC4)nc3cn2)cc1C(F)(F)F | 7.44 | 7.43 |  |  |  |
|  | 52.3 ng/mL |  | 25 min |  |  |  |  |  |  |  |  | 1250 ng/mL |  |  | CC(C)c1cc(-c2cn3c(-c4ccc5[nH]ncc5c4F)c(C(F)(F)F)nc3cn2)ccc1F | > 8.57 |  | > 17 µM |  |  |
| 3.39 = | 7.79 ng/mL | 13.5% | 15 min | 99.805% | 137 min | 2.98 L/kg | 0.1 ng/mL | 48.5 mL/min/kg | 1.54 µM (≈ 0.624 µg/mL) | 172 ng·h/mL | 64.1% |  |  |  | Cc1nc2cnc(-c3ccc(F)c(C(F)(F)F)c3)cn2c1-c1ccc(O)cc1F | > 6.19 | > 6.11 | > 11.1 µM | 15.8 µM |  |

| SMILES | Lipophilicity [1] | concentration at 4 h [3] | bioavailability [4] | Tmax [5] | Binding [6] | half-life [7] | Vd [8] | concentration at 24 h [9] | clearance [11] | solubility kinetic at 24 h [12] | AUC(0-inf) [14] | remaining at 0.5 h, 1 µM [16] | concentration at 4 h [17] | remaining at 1.5 h, 1 µM [19] | remaining at 1.5 h, 1 µM [20] | pEC50 [2] | pEC50 [10] | CC50 [13] | CC50 [15] | Efficacy [18] |
| --- | --- | --- | --- | --- | --- | --- | --- | --- | --- | --- | --- | --- | --- | --- | --- | --- | --- | --- | --- | --- |
| CC(C)c1nc2cnc(-c3cccc(C(F)(F)F)c3)cn2c1-c1ccc(OP(=O)(O)O)cc1F | 0.075 = | 5.46 ng/mL | 5.44% | 15 min | 96.805% | 31.7 min | 1.26 L/kg | 0.1 ng/mL | 69 mL/min/kg | 204 µM (≈ 101 µg/mL) | 131 ng·h/mL | 39.6% |  |  |  | 6.90 | > 7.31 | 9.2 µM |  |  |
